Measurements as given in article PMC2843818 (Bioorganic & medicinal chemistry letters, 2010).
Blank lines part the entries; values can stand above or below the molecule they belong to.

How the values were obtained:
[1] = target: T1, hS1P1 (Homo sapiens, UniProt P21453); assay: Calcium mobilization Gi assay, S1P1; assay type: cell-based; conditions: for EC50 S1P1: calcium mobilization Gi assay, whole cell
[2] = target: human S1P3 (Homo sapiens, UniProt Q99500); assay: Calcium mobilization Gi assay, S1P3; assay type: cell-based; conditions: for EC50 S1P3: calcium mobilization Gi assay, whole cell
Sequence of human S1P3 (Q99500 whole entry): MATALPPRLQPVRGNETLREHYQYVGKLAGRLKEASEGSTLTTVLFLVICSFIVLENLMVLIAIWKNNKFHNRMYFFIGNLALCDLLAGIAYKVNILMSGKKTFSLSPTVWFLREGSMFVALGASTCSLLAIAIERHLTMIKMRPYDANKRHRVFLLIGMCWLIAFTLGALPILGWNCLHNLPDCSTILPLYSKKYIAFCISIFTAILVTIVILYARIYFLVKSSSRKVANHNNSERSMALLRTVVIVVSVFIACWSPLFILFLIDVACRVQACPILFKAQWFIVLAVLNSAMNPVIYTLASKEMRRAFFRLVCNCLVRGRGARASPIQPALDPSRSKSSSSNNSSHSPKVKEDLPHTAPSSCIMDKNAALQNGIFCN

[3] = target: T1, hS1P1; assay: Calcium mobilization Gq assay, S1P1; assay type: cell-based; conditions: for EC50 S1P1: calcium mobilization Gq assay, whole cell
[4] = tested on: lymphopenia; assay: Mouse lymphopenia; assay type: in vivo; conditions: for duration of sustained lymphopenia: mouse PK/PD study
Outline: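 Mouse PK/PD study with single doses of test compound at 1 or 2 mg/kg. Lymphopenia was followed over time to find how long it lasted. Pharmacokinetics were measured in parallel: oral bioavailability, half-life, clearance, volume, and percent in vivo phosphorylation.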

T1 sequence (P21453 whole entry): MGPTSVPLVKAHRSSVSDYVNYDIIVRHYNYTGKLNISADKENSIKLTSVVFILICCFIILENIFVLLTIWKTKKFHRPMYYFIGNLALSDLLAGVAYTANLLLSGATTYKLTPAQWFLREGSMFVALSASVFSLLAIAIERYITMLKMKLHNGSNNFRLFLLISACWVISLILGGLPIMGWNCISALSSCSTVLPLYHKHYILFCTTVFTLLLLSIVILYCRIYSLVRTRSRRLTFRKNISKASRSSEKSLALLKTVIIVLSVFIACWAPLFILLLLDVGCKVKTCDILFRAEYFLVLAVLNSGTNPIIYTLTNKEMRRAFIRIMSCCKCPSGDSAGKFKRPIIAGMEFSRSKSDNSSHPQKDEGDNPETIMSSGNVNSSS

fold less potent at S1P1 than (S)-FTY720-P ([1]; Gi assay): 6 fold | fold less potent at S1P3 than (S)-FTY720-P ([2]; Gi assay): 2 fold
SMILES: CCCCCCCCc1ccc2c(c1)CC[C@@H](C(N)(CO)COP(=O)(O)O)C2 (single isomer, unassigned) [(2’R)-3-P isomer 1]

EC50 S1P3 [2]: not active
SMILES: CCCCCCCCc1ccc2c(c1)CC[C@@H](C(N)(CO)COP(=O)(O)O)C2 (single isomer, unassigned) [(2’R)-3-P isomer 2]

EC50 S1P1 [3]: very active
SMILES: CCCCCCCCc1ccc2c(c1)CC[C@@H]([C@@](C)(N)COP(=O)(O)O)C2 [(2R, 2’R)-6]

SMILES: CCCCCCCCc1ccc2c(c1)CC[C@H]([C@@](C)(N)CO)C2 [(2R, 2’S)-5, (−)-(R)-2-amino-2-((S)-6-octyl-1,2,3,4-tetrahydronaphthalen-2-yl) propan-1-ol]
duration of sustained lymphopenia ([4]; 1 mg/kg dose): one-week

selectivity of S1P1 over S1P3 ([3]; Gq assay, compared to FTY720): moderate selectivity | EC50 S1P1 [3]: very active
SMILES: CCCCCCCCc1ccc2c(c1)CC[C@H]([C@@](C)(N)COP(=O)(O)O)C2 [(2R, 2’S)-6]

SMILES: CCCCCCCCc1ccc2c(c1)CC[C@@H]([C@](C)(N)CO)C2 [(2S, 2’R)-5]
ED50 ([4]; Mus musculus, read-out: Mouse Lymphopenia ED50): > 5 mg/kg | Mouse Lymphopenia ED50 [4]: not active

S1P1/S1P3 selectivity ([1]; Gi assay): great S1P1/S1P3 selectivity | EC50 S1P1 [1]: significantly less active | EC50 S1P3 [2]: no activity
SMILES: CCCCCCCCc1ccc2c(c1)CC[C@@H]([C@](C)(N)COP(=O)(O)O)C2 [(2S, 2’R)-6]

SMILES: CCCCCCCCc1ccc2c(c1)CC[C@H]([C@](C)(N)CO)C2 [(2S, 2’S)-5]
Mouse Lymphopenia ED50 [4]: not active

S1P1/S1P3 selectivity ([1]; Gi assay): great S1P1/S1P3 selectivity | EC50 S1P1 [1]: significantly less active | EC50 S1P3 [2]: no activity | EC50 S1P1 [3]: not active
SMILES: CCCCCCCCc1ccc2c(c1)CC[C@H]([C@](C)(N)COP(=O)(O)O)C2 [(2S, 2’S)-6]

SMILES: CCCCCCCCc1ccc2c(c1)CC[C@@H](C(N)(CO)CO)C2 [(2’R)-3]
duration of sustained lymphopenia ([4]; 2 mg/kg dose): 72 h

EC50 S1P3 [2]: not active | EC50 S1P1 [3]: not active
SMILES: CCCCCCCCc1ccc(CC[C@@](N)(CO)COP(=O)(O)O)cc1 [(R)-FTY720-P, reference compound]
